Laboratory results from ChEMBL document CHEMBL4020794, “Inhibition of phosphatidylinositol-3-kinase by the furanosesquiterpenoid hibiscone C” (Bioorg Med Chem Lett, 2017).
Active and inactive are the calls of the source. The rule behind the calls is not given here.

How the values were obtained:
Mus musculus [1] = organism: Mus musculus; assay: Inhibition of PI3K in C57BL/6 mouse T cells assessed as decrease in Akt phosphorylation at <10 uM after 1 hr by Western blot analysis; type: cell-based
Mus musculus [2] = organism: Mus musculus; assay: Inhibition of PI3K in C57BL/6 mouse IL2 starved T cells assessed as decrease in IL-2 restimulated Akt phosphorylation at 100 uM preincubated for 30 mins followed by recombinant human IL-2 addition measured after 1 to 3 hrs by Western blot analysis
In short: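 Activated T cells deprived of IL-2 overnight, pretreated 30 min with 100 µM compound or DMSO vehicle, then stimulated with 1000 U/mL recombinant human IL-2 for the indicated times. Phospho-Akt detected by Western blot, actin as loading control. Three independent experiments.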

T-cell [3] = assay: Cytotoxicity against C57BL/6 mouse T cells assessed as reduction in cell viability at 100 uM after 24 hrs by trypan blue assay; type: functional, cell-based
In short: (§1)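 Activated T cells in growth (not IL-2 starved) culture, duplicate samples, given DMSO vehicle or compound at the indicated doses. Followed over 24 h. At set time points, cells counted for proliferation and viability scored by trypan blue exclusion.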

T-cell [4] = assay: Antiproliferative activity against C57BL/6 mouse T cells at […] after 18 hrs by trypan blue assay; type: functional, cell-based; in short: as §1
Mus musculus [5] = organism: Mus musculus; assay: Competitive inhibition of PI3K in C57BL/6 mouse T cells assessed as decrease in Akt phosphorylation at 100 uM after 1 to 3 hrs by Western blot analysis; type: cell-based
In short: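 Growing activated T cells, not starved of IL-2, exposed to 100 µM compound or DMSO vehicle for the indicated times. Phospho-Akt detected by Western blot, actin as loading control. Three independent experiments.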

inhibition (Mus musculus [2]): Active
Structure (SMILES): CC(C)[C@@H]1CC(=O)c2coc3c2[C@H]1C[C@@H](C)C3=O
inhibition (Mus musculus [1]): inactive
Activity (T-cell [3]): Active
Activity (T-cell [4]): Active
inhibition (Mus musculus [5]): Active
